Assay results of several laboratories.
Compare with care: the assays were run in different laboratories.
Target: Cyclin-dependent kinase-like 1 (CDKL1, Homo sapiens, UniProt Q00532)

For c1cncc(-c2cccc(Nc3nccc(NC4CCCCC4)n3)c2)c1, the remaining binding was 70% (binding, competition with immobilised ligand; 10 µM).
With O=C(NCCCN1CCOCC1)c1ccc(Nc2nccc(-c3cc4ccccc4s3)n2)cc1 the remaining binding was 54% (binding, competition with immobilised ligand; 1 µM).
CCN1CCN(Cc2ccc(C(=O)Nc3ccc(C)c(Oc4ccc5c(c4)CC(=O)N5)c3)cc2C(F)(F)F)CC1 has a remaining binding of 100% (binding, competition with immobilised ligand; 1 µM).
CNC(=O)[C@@H]1CC[C@@H](n2c(-c3ccc4cnccc4c3)nc3ccc(C(=O)NCc4cccc(C(N)=O)c4)cc32)C1 has a remaining binding of 90% (binding, competition with immobilised ligand; 1 µM).
For CN(C)c1nccc(-c2cnn3ncccc23)n1, the remaining binding was 89% (binding; 1 µM).
The remaining binding of FC(F)(F)Oc1cccc(-c2cnc3ccc(-c4ccncc4)nn23)c1 is reported as 68% (cell-free assay, competition with immobilised ligand; 5 µM).
CN(C)c1nccc(-c2cnc3ncccn23)n1 has a remaining binding of 100% (binding; 1 µM).
For O=C(c1ccc(Nc2ncc(Cl)c(-c3cc4ccccc4s3)n2)cc1)N1CCC(N2CCCC2)CC1, the remaining binding was 51% (binding, competition with immobilised ligand; 1 µM).
Cc1cnn2ncc(-c3ccnc(N(C)C)n3)c2c1 gave a remaining binding of 73% (binding; 1 µM).
With Cc1nc(N2CC[C@@H](O)C2)ncc1-c1cc(C(F)(F)F)cc2[nH]ncc12 the remaining binding was 77% (binding, competition with immobilised ligand; 1 µM).
Nc1ncc2c(n1)-c1c([nH]c3ccc(C#CC4CC4)cc13)CCCC2 gave a remaining binding of 81% (binding, competition with immobilised ligand; 1 µM).
Cc1cc(-n2nc(Cc3cc(F)cc(C(F)(F)F)c3)nc2C)ccc1C(N)=O has a remaining binding of 71% (cell-free assay, competition with immobilised ligand; 1 µM).
Cc1cnc(Nc2ccc(C(=O)N3CCC(N4CCCC4)CC3)cc2)nc1-c1cc2ccccc2s1 gave a remaining binding of 50% (binding, competition with immobilised ligand; 1 µM).
For C[C@H](c1ccnc(Nc2nc3ccc(-c4cc(N(C)C)ncn4)cc3[nH]2)c1)N1CCN(C(=O)CC(F)(F)F)CC1, the remaining binding was 100% (binding, competition with immobilised ligand; 0.1 µM).
CN(C)c1ncc(F)c(-c2cnn3ncccc23)n1 gave a remaining binding of 100% (binding; 1 µM).
For C[C@@H](c1cccc(C#N)c1)n1cc(Cl)cc(C(N)=O)c1=N, the remaining binding was 100% (binding, competition with immobilised ligand; 1 µM).
C[C@@H]1CCN(c2nccc(-c3cnn4ncccc34)n2)C1 has a remaining binding of 70% (binding; 1 µM).
The remaining binding of Cc1nccc(COC(=O)N2C[C@@H]3[C@@H](CNC(=O)c4ccc5[nH]nnc5c4)[C@@H]3C2)n1 is reported as 81% (cell-free assay, competition with immobilised ligand; 1 µM).
C[C@@H](c1ccc(-n2cnc3c(N)ncnc32)cc1)N1CCc2nn(C)c(Cc3ccccc3)c2C1=O gave a remaining binding of 58% (binding, competition with immobilised ligand; 0.1 µM).
CCS(=O)(=O)c1cc2cc(C[C@](O)(CC(C)(C)c3ccc(F)cc3C(N)=O)C(F)(F)F)[nH]c2cn1 gave a remaining binding of 81% (cell-free assay, competition with immobilised ligand; 1 µM).
O=C(NCC1CCOCC1)c1n[nH]cc1NC(=O)c1c(F)cccc1F has a remaining binding of 77% (binding, competition with immobilised ligand; 1 µM).
